Laboratory results reported in paper PMC4887080 (Journal of nuclear medicine : official publication, Society …, 2016).

Key:
[1] = test system: human MM cell lines H929, RPMI-8226, OPM2; experiment: Flow cytometry binding of LLP2A-Cy5 to human MM cell lines; format: cell-based
VLA-4 [2] = target: T1, VLA-4 (Mus musculus, UniProt P09055+Q00651); experiment: PET uptake in tumor-free α4 -/- mice vs wild-type KaLwRij mice; format: in vivo; details: tumor-free α4 -/- mice compared with age-matched wild-type KaLwRij mice
T1 sequence (Q00651 40-1039 limits assumed): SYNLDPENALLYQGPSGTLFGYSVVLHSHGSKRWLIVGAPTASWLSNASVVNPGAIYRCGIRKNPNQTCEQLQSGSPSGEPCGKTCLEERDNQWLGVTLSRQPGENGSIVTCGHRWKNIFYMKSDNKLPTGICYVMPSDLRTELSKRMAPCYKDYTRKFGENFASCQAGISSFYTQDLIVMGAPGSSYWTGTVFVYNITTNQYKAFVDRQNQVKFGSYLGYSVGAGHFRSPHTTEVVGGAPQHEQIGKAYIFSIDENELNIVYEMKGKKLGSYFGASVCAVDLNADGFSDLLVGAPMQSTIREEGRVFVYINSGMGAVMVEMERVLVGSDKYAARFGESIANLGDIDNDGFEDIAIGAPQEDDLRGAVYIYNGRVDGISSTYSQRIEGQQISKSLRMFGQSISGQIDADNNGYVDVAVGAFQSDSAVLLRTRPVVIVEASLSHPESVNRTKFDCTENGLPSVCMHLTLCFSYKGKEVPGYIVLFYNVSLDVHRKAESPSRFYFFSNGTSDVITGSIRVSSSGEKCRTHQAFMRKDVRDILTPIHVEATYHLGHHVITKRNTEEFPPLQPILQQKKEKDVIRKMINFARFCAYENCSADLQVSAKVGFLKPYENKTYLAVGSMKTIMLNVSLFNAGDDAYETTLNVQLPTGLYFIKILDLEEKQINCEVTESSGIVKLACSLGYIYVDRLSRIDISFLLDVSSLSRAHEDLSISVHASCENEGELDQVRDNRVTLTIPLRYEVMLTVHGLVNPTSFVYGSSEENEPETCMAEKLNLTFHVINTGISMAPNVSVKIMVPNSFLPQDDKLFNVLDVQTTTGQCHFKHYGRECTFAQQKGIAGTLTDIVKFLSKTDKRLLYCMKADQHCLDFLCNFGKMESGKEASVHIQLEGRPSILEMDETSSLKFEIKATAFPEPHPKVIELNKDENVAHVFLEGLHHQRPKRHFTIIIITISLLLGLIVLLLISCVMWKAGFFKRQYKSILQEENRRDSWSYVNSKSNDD
T1 sequence (P09055 21-798): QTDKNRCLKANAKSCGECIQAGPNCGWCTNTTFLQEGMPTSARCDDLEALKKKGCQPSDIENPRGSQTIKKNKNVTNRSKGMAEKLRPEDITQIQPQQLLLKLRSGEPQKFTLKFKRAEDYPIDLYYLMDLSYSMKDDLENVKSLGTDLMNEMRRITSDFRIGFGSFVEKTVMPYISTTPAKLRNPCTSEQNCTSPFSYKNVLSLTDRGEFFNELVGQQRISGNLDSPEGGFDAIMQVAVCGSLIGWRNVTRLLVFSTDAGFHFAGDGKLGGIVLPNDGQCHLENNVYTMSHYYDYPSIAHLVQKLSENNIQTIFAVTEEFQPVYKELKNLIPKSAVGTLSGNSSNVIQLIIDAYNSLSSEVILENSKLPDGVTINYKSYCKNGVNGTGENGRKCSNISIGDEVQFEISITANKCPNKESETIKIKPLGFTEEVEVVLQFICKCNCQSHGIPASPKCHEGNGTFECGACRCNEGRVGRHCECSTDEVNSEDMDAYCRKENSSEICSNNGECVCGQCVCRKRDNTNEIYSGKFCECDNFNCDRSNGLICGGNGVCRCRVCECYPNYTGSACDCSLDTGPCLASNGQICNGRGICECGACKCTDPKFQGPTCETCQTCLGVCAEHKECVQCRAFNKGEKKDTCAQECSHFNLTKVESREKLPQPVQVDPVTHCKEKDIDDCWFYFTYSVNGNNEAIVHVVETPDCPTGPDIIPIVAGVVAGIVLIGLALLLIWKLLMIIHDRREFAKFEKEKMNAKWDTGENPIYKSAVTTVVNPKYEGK

[3] = Human radiation dose estimates extrapolated from mouse biodistribution; format: in vivo, BALB/c mice, scaled to adult human male model
Method in brief: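 64Cu tracer biodistribution in normal BALB/c mice given 0.78 MBq. Organs were collected at 1, 2, 4, 12, 24 and 48 h, and %ID/g was decay-corrected. A final group was housed in metabolic cages to collect urine and feces. Organ residence times (2-h void; 1-h void scenario also run) were scaled to human organ weight for the adult male model. Maximum injection assumes a 50 mGy bladder-wall limit. Mean ± SD.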

VLA-4 [4] = target: T1, VLA-4; format: in vivo, KaLwRij mouse
[5] = format: in vivo, BALB/c mice
Method in brief: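 BALB/c mice received 0.78 MBq of 64Cu tracer, with sampling at 1, 2, 4, 12, 24 and 48 h. The last group was kept in metabolic cages to collect excreted urine and feces. Time–activity curves for urine excretion and blood clearance were built as percentage injected activity. Urine residence time used a 1-h void assumption.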

[6] = test system: VLA-4-positive 5TGM1-GFP murine myeloma cells; experiment: Flow cytometry binding of LLP2A-Cy5 to 5TGM1-GFP cells; format: cell-based, mouse; details: coincubated at similar concentrations, P < 0.05

In the case of Cc1ccccc1NC(=O)Nc1ccc(CC(=O)N(C)[C@@H](CC(C)C)C(=O)NCC[C@H](NC(=O)[C@@H]2CCCN2S(=O)(=O)c2cc(Cl)cc(Cl)c2)C(=O)O)cc1 [BIO5192], the “Effect on LLP2A-Cy5 cell binding” value [1] is reported as “blocked”.
For “^64Cu-CB-TE1A1P-PEG4-LLP2A [^64Cu-LLP2A]”, the “Uptake in the spleen of α4 -/- mice” value (VLA-4 [2]) was “negligible uptake”, the Bladder dose ([3]; 1-h bladder-voiding interval) was 0.094 mGy/MBq and the Red marrow dose ([3]; 1-h bladder-voiding interval) was 0.005 mGy/MBq. For the same molecule, the “Human radiation dose estimate, urinary bladder wall (dose-limiting organ)” value ([3]; as stated in abstract and discussion, void interval not stated) was 0.200 mGy/MBq, the “Human radiation dose estimate, red marrow” value ([3]; as stated in abstract, void interval not stated) was 0.006 mGy/MBq and the Maximum injection ([3]; assuming maximum permissible dose of 50 mGy to the bladder wall) was 532 MBq. The “Tumor uptake when coinjected with blocker” value (VLA-4 [4]; coinjected with a 200-fold excess of cold-LLP2A) was “reduced to the background levels”, the Tumor uptake (VLA-4 [4]; subcutaneous 5TGM1-GFP model, i.v. injection of 0.48 MBq, PET at 24 h) was “excellent tumor uptake” and the “Urine excreted, expressed as residence time” value ([5]; 1-h void assumption) was 14.01 h. For the same molecule, the “Blood clearance half-life, fast component” value ([5]; dual-exponential fit of blood time-activity curve, mice) was 6 min and the “Residence time from area under the curve of urine data” value ([5]; urine collected in metabolic cages) was 14.46 h.
In the case of CCOCc1cc(OC)c(-c2ccc(C[C@H](NC(=O)c3c(F)cccc3F)C(=O)O)cc2)c(OC)c1 [firategrast], the “Effect of competitor on LLP2A-Cy5 cell binding” value [6] is reported as “competitively inhibited”.
